≈ marks a conversion by molar mass, not a printed value.
Columns and labels:
Ralstonia solanacearum [1] = test: Antibacterial activity against Ralstonia solanacearum assessed as growth inhibition at 500 ug/ml by turbidometer test (beneficial crop tobacco plant); type: functional
Ralstonia solanacearum [2] = test: Antibacterial activity against Ralstonia solanacearum assessed as growth inhibition at 200 ug/ml by turbidometer test (beneficial crop tobacco plant); type: functional
Ralstonia solanacearum [3] = test: Antibacterial activity against Ralstonia solanacearum assessed as growth inhibition by turbidometer test (beneficial crop tobacco plant); type: functional, organism-based
Ralstonia solanacearum [4] = test: Antibacterial activity against Ralstonia solanacearum in tobacco plant assessed as disease index at 500 ug/ml measured after 14 days of spraying under green house conditions; type: functional
Method in brief: (§1)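 Tobacco seedlings were raised by floating cultivation at 25 °C for 30 d, then transplanted at about the three-leaf stage into pots of 500 g soil, one plant per pot. Plants were sprayed with compound solutions. Morbidity and disease index were recorded per a standard disease investigation and classification protocol at 7, 14 and 21 d, with blank and negative controls.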

Ralstonia solanacearum [5] = test: Antibacterial activity against Ralstonia solanacearum in tobacco plant assessed as control efficacy at 500 ug/ml measured after 7 days of spraying under green house conditions; type: functional; method in brief: as §1
Ralstonia solanacearum [6] = test: Antibacterial activity against Ralstonia solanacearum in tobacco plant assessed as plant morbidity at 500 ug/ml measured after 7 days of spraying under green house conditions; type: functional; method in brief: as §1
Ralstonia solanacearum [7] = test: Antibacterial activity against Ralstonia solanacearum in tobacco field assessed as inhibition of disease at 405 g/ha measured after 21 days of spraying; type: functional
Method in brief: (§2)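 Field trial with foliar spraying, scored 7, 14 and 21 d after treatment. Disease index = (4W + 3X + 2Y + Y)/4A from the plant disease classification sums. Inhibition % = (CK − PT1)/CK × 100, where CK is an untreated blank field. Statistics by ANOVA.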

Ralstonia solanacearum [8] = test: Antibacterial activity against Ralstonia solanacearum in tobacco plant assessed as plant morbidity at 500 ug/ml measured after 21 days of spraying under green house conditions; type: functional; method in brief: as §1
Ralstonia solanacearum [9] = test: Antibacterial activity against Ralstonia solanacearum in tobacco plant assessed as disease index at 500 ug/ml measured after 21 days of spraying under green house conditions; type: functional; method in brief: as §1
Ralstonia solanacearum [10] = test: Antibacterial activity against Ralstonia solanacearum in tobacco plant assessed as control efficacy at 500 ug/ml measured after 21 days of spraying under green house conditions; type: functional; method in brief: as §1
Ralstonia solanacearum [11] = test: Antibacterial activity against Ralstonia solanacearum in tobacco plant assessed as disease index at 500 ug/ml measured after 7 days of spraying under green house conditions; type: functional; method in brief: as §1
Ralstonia solanacearum [12] = test: Antibacterial activity against Ralstonia solanacearum in tobacco field assessed as inhibition of disease at 405 g/ha measured after 14 days of spraying; type: functional; method in brief: as §2
Ralstonia solanacearum [13] = test: Antibacterial activity against Ralstonia solanacearum in tobacco plant assessed as control efficacy at 500 ug/ml measured after 14 days of spraying under green house conditions; type: functional; method in brief: as §1
Ralstonia solanacearum [14] = test: Antibacterial activity against Ralstonia solanacearum in tobacco field assessed as inhibition of disease at 405 g/ha measured after 7 days of spraying; type: functional; method in brief: as §2
Ralstonia solanacearum [15] = test: Antibacterial activity against Ralstonia solanacearum in tobacco plant assessed as plant morbidity at 500 ug/ml measured after 14 days of spraying under green house conditions; type: functional; method in brief: as §1
Ralstonia solanacearum [16] = test: Antibacterial activity against Ralstonia solanacearum in tobacco field assessed as inhibition of disease at 540 g/ha measured after 7 days of spraying; type: functional, organism-based; method in brief: as §2
Ralstonia solanacearum [17] = test: Antibacterial activity against Ralstonia solanacearum in tobacco field assessed as inhibition of disease at 540 g/ha measured after 14 days of spraying; type: functional, organism-based; method in brief: as §2
Ralstonia solanacearum [18] = test: Antibacterial activity against Ralstonia solanacearum in tobacco field assessed as inhibition of disease at 540 g/ha measured after 21 days of spraying; type: functional, organism-based; method in brief: as §2
[19] = Ralstonia solanacearum, read-out: EC50

In the case of COc1ccc(-c2nnc(S(C)(=O)=O)o2)cc1OC, the inhibition at 500 µg/mL (Ralstonia solanacearum [1]) is reported as 10.1% and the inhibition at 200 µg/mL (Ralstonia solanacearum [2]) is reported as 6%.
CCS(=O)(=O)c1nnc(-c2ccc(F)cc2)o1 showed an EC50 (Ralstonia solanacearum [3]; [19]) of 32.1 mg/L (≈ 125 µM), an inhibition at 500 µg/mL (Ralstonia solanacearum [1]) of 100% and an Activity (Ralstonia solanacearum [4]) of 40%. The Efficacy (Ralstonia solanacearum [5]) was 85.5%, the Activity (Ralstonia solanacearum [6]) was 13.3% and the “inhibition (INH)” value (Ralstonia solanacearum [7]) was 71.9%. It also gave an Activity (Ralstonia solanacearum [8]) of 100%, an Activity (Ralstonia solanacearum [9]) of 61.7% and an Efficacy (Ralstonia solanacearum [10]) of 38.3%. For the same compound, the Activity (Ralstonia solanacearum [11]) was 13.3%, the “inhibition (INH)” value (Ralstonia solanacearum [12]) was 68.8% and the Efficacy (Ralstonia solanacearum [13]) was 59.3%. For the same compound, the inhibition at 200 µg/mL (Ralstonia solanacearum [2]) was 100%, the “inhibition (INH)” value (Ralstonia solanacearum [14]) was 65.3% and the Activity (Ralstonia solanacearum [15]) was 60%.
For CS(=O)(=O)c1nnc(-c2ccc(Cl)c([N+](=O)[O-])c2)o1, the inhibition at 500 µg/mL (Ralstonia solanacearum [1]) was 20.1% and the inhibition at 200 µg/mL (Ralstonia solanacearum [2]) was 0%.
Compound COPPER HYDROXIDE [listing 1 of 2 here] has an Activity (Ralstonia solanacearum [4]) of 95%, an Efficacy (Ralstonia solanacearum [5]) of 41.9% and an Activity (Ralstonia solanacearum [6]) of 50.3%. The Activity (Ralstonia solanacearum [8]) was 100%, the Activity (Ralstonia solanacearum [9]) was 100% and the Efficacy (Ralstonia solanacearum [10]) was 0%. The Activity (Ralstonia solanacearum [11]) was 53.3%, the Efficacy (Ralstonia solanacearum [13]) was 3.4% and the Activity (Ralstonia solanacearum [15]) was 100%.
For CCS(=O)(=O)c1nnc(Cc2ccc(Cl)cc2)o1, the inhibition at 500 µg/mL (Ralstonia solanacearum [1]) was 31.4% and the inhibition at 200 µg/mL (Ralstonia solanacearum [2]) was 18.7%.
Work on COPPER HYDROXIDE [listing 2 of 2 here] yielded an EC50 (Ralstonia solanacearum [3]) of 45.9 mg/L.
Work on CCS(=O)(=O)c1nnc(-c2ccc(Cl)c([N+](=O)[O-])c2)o1 yielded an inhibition at 500 µg/mL (Ralstonia solanacearum [1]) of 46% and an inhibition at 200 µg/mL (Ralstonia solanacearum [2]) of 17%.
For CS(=O)(=O)c1nnc(-c2ccc(F)c(F)c2)o1, the inhibition at 500 µg/mL (Ralstonia solanacearum [1]) was 12% and the inhibition at 200 µg/mL (Ralstonia solanacearum [2]) was 11.1%.
CS(=O)(=O)c1nnc(-c2ccccc2Br)o1 showed an inhibition at 500 µg/mL (Ralstonia solanacearum [1]) of 14.2% and an inhibition at 200 µg/mL (Ralstonia solanacearum [2]) of 9.9%.
CCS(=O)(=O)c1nnc(-c2cccc(F)c2)o1 gave an EC50 (Ralstonia solanacearum [3]; [19]) of 47.9 mg/L (≈ 187 µM), an inhibition at 500 µg/mL (Ralstonia solanacearum [1]) of 100% and an inhibition at 200 µg/mL (Ralstonia solanacearum [2]) of 100%.
For CS(=O)(=O)c1nnc(Cc2ccc(Cl)cc2)o1, the inhibition at 500 µg/mL (Ralstonia solanacearum [1]) was 31% and the inhibition at 200 µg/mL (Ralstonia solanacearum [2]) was 19.2%.
For CCS(=O)(=O)c1nnc(-c2ccc(OC)c(OC)c2)o1, the inhibition at 500 µg/mL (Ralstonia solanacearum [1]) was 9.3% and the inhibition at 200 µg/mL (Ralstonia solanacearum [2]) was 2.8%.
With CCS(=O)(=O)c1nnc(-c2ccccc2)o1 the EC50 (Ralstonia solanacearum [3]; [19]) was 39.8 mg/L (≈ 167 µM), the inhibition at 500 µg/mL (Ralstonia solanacearum [1]) was 100% and the Activity (Ralstonia solanacearum [4]) was 86.7%. It also gave an Efficacy (Ralstonia solanacearum [5]) of 34.6%, an Activity (Ralstonia solanacearum [6]) of 60% and an Activity (Ralstonia solanacearum [8]) of 100%. It also gave an Activity (Ralstonia solanacearum [9]) of 91.7%, an Efficacy (Ralstonia solanacearum [10]) of 8.3% and an Activity (Ralstonia solanacearum [11]) of 60%. The Efficacy (Ralstonia solanacearum [13]) was 12%, the inhibition at 200 µg/mL (Ralstonia solanacearum [2]) was 100% and the Activity (Ralstonia solanacearum [15]) was 100%.
Compound CCS(=O)(=O)c1nnc(-c2ccc(F)c(F)c2)o1 has an inhibition at 500 µg/mL (Ralstonia solanacearum [1]) of 52% and an inhibition at 200 µg/mL (Ralstonia solanacearum [2]) of 46.7%.
CCS(=O)(=O)c1nnc(-c2ccc(C)cc2)o1 gave an inhibition at 500 µg/mL (Ralstonia solanacearum [1]) of 39% and an inhibition at 200 µg/mL (Ralstonia solanacearum [2]) of 15%.
CCS(=O)(=O)c1nnc(-c2ccc(F)cc2F)o1 was tested, and the EC50 (Ralstonia solanacearum [3]; [19]) was 60.3 mg/L (≈ 220 µM), the inhibition at 500 µg/mL (Ralstonia solanacearum [1]) was 100% and the inhibition at 200 µg/mL (Ralstonia solanacearum [2]) was 92.3%.
With Saisentong the inhibition (Ralstonia solanacearum [16]) was 61.2%, the inhibition (Ralstonia solanacearum [1]) was 100% and the Activity (Ralstonia solanacearum [4]) was 40%. It also gave an inhibition (Ralstonia solanacearum [17]) of 71.1%, an Efficacy (Ralstonia solanacearum [5]) of 92.7% and an Activity (Ralstonia solanacearum [6]) of 6.7%. The Activity (Ralstonia solanacearum [8]) was 100%, the Activity (Ralstonia solanacearum [9]) was 78.3% and the Efficacy (Ralstonia solanacearum [10]) was 21.7%. It also gave an Activity (Ralstonia solanacearum [11]) of 6.7%, an Efficacy (Ralstonia solanacearum [13]) of 59.3% and an inhibition (Ralstonia solanacearum [2]) of 100%. It also gave an inhibition (Ralstonia solanacearum [18]) of 67.3% and an Activity (Ralstonia solanacearum [15]) of 73.3%.
